The nature of data set [1]: Growth inhibition of human NCI60 cells after 48 hrs by SRB assay. It counts as functional. As to conditions: NCI60, 48 h; for CC50: read-out: LC50 (the source's name). Background: Sulforhodamine B stains cellular protein and so reports cell mass.
The test system of a further data set is K562. Put plainly: Cytotoxicity against human K562 cells after 96 hrs by alamar blue assay. As to conditions: K562, 96 h. It counts as functional, cell-based. The essentials: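 K562 cells kept in RPMI with 10% fetal calf serum and 2 mM glutamine, seeded at 10⁴ cells/mL. Compounds serially diluted in DMSO and added in triplicate; exposure 96 h at 37 °C, 5% CO₂. Alamar Blue (1 μM final) then added for a further 4 h; read by fluorescence emission at 580-620 nm.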
On the technique in general: The colour change of resazurin is a common sign of viable cells or microbes.

Data set [2] relates to Calf thymus DNA. Put plainly: Binding affinity to calf thymus DNA assessed as change in melting temperature after 18 hrs. It counts as nucleic-acid assay. As to conditions: Bos taurus. The essentials: (§1)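 Calf thymus DNA at a fixed 100 μM (DNAp, 50 μM bp) in pH 7.00 buffer of 10 mM NaH₂PO₄/Na₂HPO₄ and 1 mM Na₂EDTA, 1:5 ligand/DNAp ratio, DMSO ≤0.3% v/v. Mixture kept at 37 °C for the stated time, then melted while absorbance at 260 nm was monitored. Tm taken at the midpoint of the normalized profile; ΔTm = Tm(DNA+ligand) − Tm(DNA), corrected for DMSO; mean of at least three runs.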

The test system of the next data set is HCT-116. Description: Antitumor activity against human HCT116 cells xenografted in nu/nu BALB/c mouse assessed as delay in tumor growth at 300 ug/kg, iv. The class given is functional, cell-based. The essentials: (§2)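 Female nu/nu-BALB/c athymic nude mice bearing subcutaneous flank HCT 116 xenografts (10⁷ cells), dosed once intravenously at 300 μg/kg in 1% DMSO/saline once tumours reached 50-100 mm³; vehicle-only controls. Tumours measured by calliper 3 times a week (width² × length/2), expressed as volume relative to day 1. Body weight monitored daily over 12 days as % change from day 1.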
A general note: A xenograft is tissue or cells of one species grown in another, often human tumour cells in immunodeficient mice.

Data set [3] relates to Calf thymus DNA. Description: Binding affinity to calf thymus DNA assessed as change in melting temperature after 4 hrs. The settings on record: Bos taurus. The class given is nucleic-acid assay. The method in brief: as §1
For a further data set, the system named is Mus musculus. Put plainly: Toxicity in human HCT116 xenografter nu/nu BALB/c mouse assessed as change in body weight at 300 ug/kg, iv. The class given is organism-based. The settings on record: in vivo, 0.3 mg/kg. The method in brief: as §2

The structures appear in SMILES notation. pIC50: −log10 of the molar value. Active and inactive are the calls of the source. The rule behind the calls is not given here.

`COc1cc2c(cc1OC)C(=O)N1C=C(c3ccc4ncccc4c3)C[C@H]1C=N2`: in data set [1], the GI50 was 0.4 nM, the TGI was 4 nM and the CC50 was found to be 190 nM. This compound had a pIC50 in the data set with K562 of 8.85. Further, the ΔTm in the data set on Calf thymus DNA [2] was determined as 20.5 °C. For the same compound, the outcome in the data set with HCT-116 was Active. Besides, the ΔTm with Calf thymus DNA [3] turned out to be 19.9 °C. Moreover, the Activity entry with Mus musculus is on record as “Non-toxic”.
For the compound `COc1cc2c(cc1OC)C(=O)N1C=C(c3ccc(Oc4ccccc4)cc3)C[C@H]1C=N2`, in data set [1], the GI50 amounted to 3 nM, the TGI is 30 nM and the CC50 is 1260 nM. Besides, in the data set with K562, the pIC50 was 7.29. Moreover, the ΔTm with Calf thymus DNA [2] was 12.1 °C. Also, in the data set with Calf thymus DNA [3], the shift in melting temperature (ΔTm) was determined as 11.9 °C.
As to `COc1cc2c(cc1OC)C(=O)N1C=C(c3ccccc3)C[C@H]1C=N2`, in data set [1], the GI50 was determined as 2 nM, the TGI was 40 nM and the CC50 is 5130 nM. For the same compound, in the data set on K562, the pIC50 is 8.60. Besides, in the data set with Calf thymus DNA [2], the ΔTm is 10.8 °C. The ΔTm in the data set with Calf thymus DNA [3] came to 10.6 °C.

One may read the GI50 as the concentration giving 50% growth inhibition. A low value points to more potent growth inhibition. Broadly, the TGI is the concentration at which net growth stops. A word on the pIC50: it is the negative decadic logarithm of the IC50, by convention in mol/L. Low readings indicate a high IC50, high ones a low IC50. As usually defined, the ΔTm is the shift of the melting midpoint relative to a reference.

The values above are taken from ChEMBL document CHEMBL1165887, “Structure-activity relationships of monomeric C2-aryl pyrrolo[2,1-c][1,4]benzodiazepine (PBD) antitumor agents” (J Med Chem, 2010).
